Results as given in ChEMBL document CHEMBL2331243, “Discovery and mechanism study of SIRT1 activators that promote the deacetylation of fluorophore-labeled substrate” (J Med Chem, 2013).
Substitutions are numbered along the chain they refer to. The source made the active and inactive calls. The rule behind the calls is not given here.

Legend:
[1] = tested on: T1, NAD-dependent protein deacetylase sirtuin-1 (Homo sapiens), Q96EB6 [R446A]; experiment: Activation of SIRT1 R446A mutant (unknown origin) at 50 uM relative to control
T1 sequence (whole entry): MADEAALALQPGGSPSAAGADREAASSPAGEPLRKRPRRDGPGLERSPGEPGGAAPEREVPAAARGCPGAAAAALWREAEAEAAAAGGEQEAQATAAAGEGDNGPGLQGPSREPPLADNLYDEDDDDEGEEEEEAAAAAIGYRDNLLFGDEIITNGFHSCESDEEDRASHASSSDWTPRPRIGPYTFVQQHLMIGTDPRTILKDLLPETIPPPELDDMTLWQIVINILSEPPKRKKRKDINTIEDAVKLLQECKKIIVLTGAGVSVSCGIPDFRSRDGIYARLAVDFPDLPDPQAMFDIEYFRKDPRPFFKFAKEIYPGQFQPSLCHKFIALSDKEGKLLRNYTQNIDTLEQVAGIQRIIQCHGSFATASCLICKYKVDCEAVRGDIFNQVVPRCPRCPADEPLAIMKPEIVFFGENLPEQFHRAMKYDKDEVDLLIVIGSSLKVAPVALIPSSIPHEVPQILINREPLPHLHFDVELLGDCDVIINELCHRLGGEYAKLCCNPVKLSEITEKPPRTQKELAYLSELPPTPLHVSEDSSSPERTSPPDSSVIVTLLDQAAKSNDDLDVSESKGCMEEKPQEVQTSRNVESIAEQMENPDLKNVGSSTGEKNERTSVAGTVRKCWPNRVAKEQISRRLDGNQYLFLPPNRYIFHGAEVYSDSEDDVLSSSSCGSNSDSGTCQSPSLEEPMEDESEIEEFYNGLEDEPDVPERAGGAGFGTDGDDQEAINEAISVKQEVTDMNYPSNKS
Method in brief: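 SIRT1 R446A mutant made by site-directed mutagenesis, expressed in E. coli and purified on Ni-NTA. Fluorescent deacetylation assay used 1 μM enzyme, 750 μM NAD⁺, 31.25 μM ac-RHKK_ac-AMC and 50 μM compound versus DMSO, in Tris buffer pH 8.0. Trypsin released AMC from deacetylated peptide, read at ex 340/em 490 nm.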

[2] = biological target: T2, NAD-dependent protein deacetylase sirtuin-1 (Homo sapiens) (UniProt Q96EB6); experiment: Activation of N-terminal His6-tagged SIRT1 (156 to 664 amino acid residues) (unknown origin) expressed in Escherichia coli BL21(DE3) using ac-RHKKac-NH2 as substrate after 45 mins by HPLC analysis
T2 sequence (whole entry): T1 sequence (whole entry) with A446R

[3] = biological target: T2, NAD-dependent protein deacetylase sirtuin-1 (Homo sapiens); experiment: Activation of N-terminal His6-tagged SIRT1 (156 to 664 amino acid residues) (unknown origin) expressed in Escherichia coli BL21(DE3) using ac-RHKKac-AMC as substrate at 50 uM after 45 mins by fluorimetric analysis relative to control
Method in brief: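 Fluorogenic deacetylation screen: 1 μM SIRT1 with 750 μM NAD⁺ and 31.25 μM ac-RHKK_ac-AMC in Tris buffer (25 mM Tris, 137 mM NaCl, 2.7 mM KCl, 1 mM MgCl₂, pH 8.0). Compounds at 50 μM from DMSO stocks; DMSO alone as blank. Trypsin then releases AMC from deacetylated peptide; fluorescence read at 340/490 nm.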

[4] = biological target: T2, NAD-dependent protein deacetylase sirtuin-1 (Homo sapiens); experiment: Activation of SIRT1 in human MCF7 cells assessed as reduction in doxorubicin-induced acetyl-p53 level at >100 uM after 6 hrs by Western blotting analysis; type: cell-based
Method in brief: (§1)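 MCF-7 cells were seeded at 1 × 10⁵ in DMEM with 10% fetal calf serum and grown 24 h at 37 °C, 5% CO₂. They then got gradient compound concentrations with 0.1 μM trichostatin and 5 μM doxorubicin for 6 h, then lysis. 50 μg protein was run on a 9% gel and blotted with polyclonal anti-acetyl-p53 (Lys382) at 4 °C overnight, with HRP anti-rabbit detection.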

[5] = biological target: T2, NAD-dependent protein deacetylase sirtuin-1 (Homo sapiens); experiment: Activation of SIRT1 in human MCF7 cells assessed as reduction in doxorubicin-induced acetyl-p53 level at <100 uM after 6 hrs by Western blotting analysis; type: cell-based; method in brief: as §1
[6] = biological target: T3, NAD-dependent protein deacetylase sirtuin-3, mitochondrial (Homo sapiens) (UniProt Q9NTG7); experiment: Activation of N-terminal His6-tagged SIRT3 (118 to 399 amino acid residues) (unknown origin) expressed in Escherichia coli BL21(DE3) using ac-RHKKac-AMC as substrate at 50 uM after 45 mins by fluorometric analysis relative to control
T3 sequence (whole entry): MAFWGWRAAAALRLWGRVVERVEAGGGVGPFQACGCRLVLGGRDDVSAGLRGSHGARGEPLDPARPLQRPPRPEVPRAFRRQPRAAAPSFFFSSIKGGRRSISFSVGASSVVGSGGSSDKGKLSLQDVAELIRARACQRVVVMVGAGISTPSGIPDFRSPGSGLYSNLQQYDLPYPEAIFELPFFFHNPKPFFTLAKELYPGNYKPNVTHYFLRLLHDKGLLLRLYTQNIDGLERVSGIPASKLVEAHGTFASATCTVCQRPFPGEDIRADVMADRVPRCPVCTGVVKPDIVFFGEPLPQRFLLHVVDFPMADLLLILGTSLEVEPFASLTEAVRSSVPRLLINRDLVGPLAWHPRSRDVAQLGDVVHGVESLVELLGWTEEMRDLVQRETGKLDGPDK
Method in brief: (§2)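 Fluorescent deacetylation assay in 25 mM Tris, 137 mM NaCl, 2.7 mM KCl, 1 mM MgCl₂, pH 8.0, with 750 μM NAD⁺ and 31.25 μM ac-RHKK_ac-AMC. Enzyme was 3.6 μM SIRT3 or 4.2 μM GST-SIRT2, set to match SIRT1 activity. Trypsin released AMC from the deacetylated peptide, read at ex 340 / em 490 nm. Compounds were added from DMSO (DMSO as blank): single point at 50 μM, or 3-fold DMSO dilution series. EC1.5 (concentration giving 50% activity increase) and maximum activation were fitted to a dose–response function.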

[7] = biological target: T4, NAD-dependent protein deacetylase sirtuin-1 (Homo sapiens, UniProt Q96EB6); experiment: Activation of N-terminal His6-tagged SIRT1 (156 to 664 amino acid residues) (unknown origin) expressed in Escherichia coli BL21(DE3) using ac-RHKKac-AMC as substrate after 45 mins by fluorometric analysis
T4 sequence (Q96EB6 whole entry): T1 sequence (whole entry) with A446R

[8] = biological target: T5, NAD-dependent protein deacetylase sirtuin-2 (Homo sapiens) (UniProt Q8IXJ6); experiment: Activation of at N-terminal GST-tagged SIRT2 (34 to 356 amino acid residues) (unknown origin) expressed in Escherichia coli BL21(DE3) using ac-RHKKac-AMC as substrate at 50 uM after 45 mins by fluorometric analysis relative to control; method in brief: as §2
T5 sequence (whole entry): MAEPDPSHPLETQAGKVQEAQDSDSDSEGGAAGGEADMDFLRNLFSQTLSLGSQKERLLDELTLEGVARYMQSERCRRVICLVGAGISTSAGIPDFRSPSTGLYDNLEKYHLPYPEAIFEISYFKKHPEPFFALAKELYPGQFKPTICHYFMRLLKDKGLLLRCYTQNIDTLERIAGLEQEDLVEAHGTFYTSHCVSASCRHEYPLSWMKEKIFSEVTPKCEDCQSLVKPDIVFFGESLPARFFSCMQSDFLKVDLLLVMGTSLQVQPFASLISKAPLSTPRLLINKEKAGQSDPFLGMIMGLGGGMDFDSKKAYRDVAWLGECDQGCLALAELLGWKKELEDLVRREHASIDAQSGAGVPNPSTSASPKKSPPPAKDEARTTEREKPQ

[9] = biological target: T6, NAD-dependent protein deacetylase sirtuin-3, mitochondrial (Homo sapiens, UniProt Q9NTG7); experiment: Activation of N-terminal His6-tagged SIRT3 (118 to 399 amino acid residues) (unknown origin) expressed in Escherichia coli BL21(DE3) using ac-RHKKac-AMC as substrate after 45 mins by fluorometric analysis; method in brief: as §2
T6 sequence (Q9NTG7 whole entry): T3 sequence (whole entry)

[10] = biological target: T7, NAD-dependent protein deacetylase sirtuin-2 (Homo sapiens, UniProt Q8IXJ6); experiment: Activation of at N-terminal GST-tagged SIRT2 (34 to 356 amino acid residues) (unknown origin) expressed in Escherichia coli BL21(DE3) using ac-RHKKac-AMC as substrate after 45 mins by fluorometric analysis; method in brief: as §2
T7 sequence (Q8IXJ6 whole entry): T5 sequence (whole entry)

max activation [1] [%]	Activity [2]	max activation [3] [%]	Activity [4]	Activity [5]	max activation [6] [%]	EC50 [7] [µM]	max activation [8] [%]	EC50 [9] [µM]	EC50 [10] [µM]	SMILES
239	inactive	802	Active	inactive	–	–	–	–	–	Oc1ccc(/C=C/c2cc(O)cc(O)c2)cc1
–	–	194	–	–	199	1.8	257	28.6	11.6	O=C(N/N=C/c1cc(Br)c(O)c(Br)c1O)c1ccc2cc(-c3ccccc3)ccc2c1
